# Measured values: ChEMBL document CHEMBL4732224, “Structure activity refinement of phenylsulfonyl piperazines as antimalarials that block erythrocytic invasion” (Eur J Med Chem, 2021)
# What was measured:
# HepG2 = assay: Cytotoxicity against human HePG2 cells assessed as growth inhibition after 48 hrs by Cell Titer-Glo assay; format: cell-based; conditions: HepG2, 48 h
# Plasmodium falciparum [1] = assay: Antimalarial activity against Plasmodium falciparum 3D7 incubated for 72 hrs by LDH assay; format: functional, organism-based; conditions: 3D7, 72 h
# Summary of the method: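 Asexual blood-stage P. falciparum 3D7 parasites were cultured with compound for 72 h, and viability was read by lactate dehydrogenase (LDH) activity.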
# [2] = Intrinsic clearance in mouse liver microsomes at 1 uM in presence of NADPH measured up to 60 mins by LC-MS analysis; format: ADME, Microsome; conditions: read-out: CLH
# Plasmodium falciparum [3] = assay: Antimalarial activity against Plasmodium falciparum NF54 early stage (1 to 3) expressing Pfs16-LUC-GFP assessed as growth inhibition by high content imaging assay; format: functional, organism-based
# Plasmodium falciparum [4] = assay: Antimalarial activity against Plasmodium falciparum NF54 late stage ([…]) expressing Pfs16-LUC-GFP assessed as growth inhibition by high content imaging assay; format: functional, organism-based
# Plasmodium falciparum [5] = assay: Antimalarial activity against asexual blood stage of artemisinin-resistant Plasmodium falciparum Cam3.12539T cambodian isolate assessed as reduction in cell viability after 72 hrs by EtBr staining based flow cytometric analysis; format: functional, organism-based; conditions: Cam3.12539T cambodian isolat
# Plasmodium falciparum [6] = assay: Antimalarial activity against asexual blood stage of chloroquine-resistant Plasmodium falciparum Dd2 assessed as reduction in cell viability after 72 hrs by EtBr staining based flow cytometric analysis; format: functional, organism-based; conditions: Dd2, 72 h
# Plasmodium falciparum [7] = assay: Antimalarial activity against Plasmodium falciparum NF54 late stage ([…]) expressing Pfs16-LUC-GFP assessed as growth inhibition at 20 uM by high content imaging assay relative to control; format: functional; conditions: read-out: GI
# Plasmodium falciparum [8] = assay: Antimalarial activity against asexual blood stage of Plasmodium falciparum 3D7 assessed as reduction in cell viability after 72 hrs by EtBr staining based flow cytometric analysis; format: functional, organism-based; conditions: 3D7, 72 h
# Plasmodium knowlesi = assay: Antimalarial activity against asexual blood stage of Plasmodium knowlesi YHI assessed as reduction in cell viability after 48 hrs by EtBr staining based flow cytometric analysis; format: functional, organism-based
# Plasmodium falciparum [9] = assay: Antimalarial activity against asexual blood stage of Mefloquine-resistant Plasmodium falciparum W2mef assessed as reduction in cell viability after 72 hrs by EtBr staining based flow cytometric analysis; format: functional, organism-based
# Plasmodium falciparum [10] = assay: Antimalarial activity against asexual blood stage of chloroquine-resistant Plasmodium falciparum 7G8 assessed as reduction in cell viability after 72 hrs by EtBr staining based flow cytometric analysis; format: functional, organism-based; conditions: 7G8, 72 h
EC50 (Plasmodium falciparum [1]),Compound,EC50 (HepG2),other results
1.9 µM,CCC(C(=O)N1CCCC1)N1CCN(S(=O)(=O)c2ccc(C(C)(C)C)cc2)CC1 (centres undefined),> 40 µM,–
1.9 µM,CC(C(=O)N1CCCc2ccccc21)N1CCN(S(=O)(=O)c2ccc(C(C)(C)C)cc2)CC1 (centres undefined),> 40 µM,–
0.99 µM,CC(C(=O)N1CCc2ccccc2C1)N1CCN(S(=O)(=O)c2ccc(C(C)(C)C)cc2)CC1 (centres undefined),29 µM,–
> 10 µM,CC(C)C(C(=O)N1CCCC1)N1CCN(S(=O)(=O)c2ccc(C(C)(C)C)cc2)CC1 (centres undefined),–,–
1.9 µM,CC(C(=O)N1CCc2cccnc2C1)N1CCN(S(=O)(=O)c2ccc(C(C)(C)C)cc2)CC1 (centres undefined),> 40 µM,–
> 10 µM,CC(C)(C)c1ccc(S(=O)(=O)N2CCN(C(Cc3ccccc3)C(=O)N3CCCC3)CC2)cc1 (centres undefined),–,–
9.1 µM,CCC(C)c1ccc(S(=O)(=O)N2CCN(C(C)C(=O)N3CCCC3)CC2)cc1 (centres undefined),> 40 µM,–
0.92 µM,CC(C(=O)N1CCCC1)N1[C@@H]2CC[C@H]1CN(S(=O)(=O)c1ccc(C(C)(C)C)cc1)C2 (some centres undefined),> 40 µM,microsomal CLint at 1 µM [2]: 473 µL/min/mg
> 11 µM,C[C@H](C(=O)N1CCCC1)N1CCN(S(=O)(=O)c2ccc(C(C)(C)C)cc2)CC1,> 40 µM,–
8.4 µM,CC(C(=O)N1CCCC1)N1CCN(S(=O)(=O)c2cccc(C(C)(C)C)c2)CC1 (centres undefined),> 40 µM,–
4.3 µM,CC(C(=O)N1CCCC1)N1C[C@@H]2CN(S(=O)(=O)c3ccc(C(C)(C)C)cc3)C[C@@H]2C1 (some centres undefined),> 40 µM,–
4.3 µM,CC(C(=O)N1CCC(C)(C)CC1)N1CCN(S(=O)(=O)c2ccc(C(C)(C)C)cc2)CC1 (centres undefined),> 40 µM,–
> 10 µM,Cc1ccc(S(=O)(=O)N2CCN(C(C)C(=O)N3CCCC3)CC2)cc1 (centres undefined),–,–
6.3 µM,CC(C(=O)N1CCCC1)N1CCCN(S(=O)(=O)c2ccc(C(C)(C)C)cc2)CC1 (centres undefined),> 40 µM,–
7.5 µM,CC(C)(C)c1ccc(S(=O)(=O)N2CCN(C(C)(C)C(=O)N3CCCC3)CC2)cc1,> 40 µM,–
1.2 µM,CCC1(CC)c2ccccc2CCN1C(=O)C(C)N1CCN(S(=O)(=O)c2ccc(C(C)(C)C)cc2)CC1 (centres undefined),> 40 µM,–
> 10 µM,CC(C(=O)N1CCCC1)N1CC2(C1)CN(S(=O)(=O)c1ccc(C(C)(C)C)cc1)C2 (centres undefined),–,–
2.6 µM,CC(C(=O)N1CCc2ncccc2C1)N1CCN(S(=O)(=O)c2ccc(C(C)(C)C)cc2)CC1 (centres undefined),> 40 µM,–
0.81 µM,CC(C(=O)N1C[C@H]2CCC[C@H]2C1)N1CCN(S(=O)(=O)c2ccc(C(C)(C)C)cc2)CC1 (some centres undefined),> 40 µM,–
4.4 µM,CC(C(=O)N1CCOCC1)N1CCN(S(=O)(=O)c2ccc(C(C)(C)C)cc2)CC1 (centres undefined),> 40 µM,–
1.3 µM,CC(C(=O)N1CCCC1)N1CCN(S(=O)(=O)c2ccc([Si](C)(C)C)cc2)CC1 (centres undefined),> 40 µM,–
> 10 µM,CC(C)(C)c1ccc(S(=O)(=O)N2CCN(CC(=O)N3CCCC3)CC2)cc1,–,–
1.8 µM,CCN(CC)C(=O)C(C)N1CCN(S(=O)(=O)c2ccc(C(C)(C)C)cc2)CC1 (centres undefined),> 40 µM,–
2.9 µM,CC(C(=O)N1CCc2ccccc2C12CCCCC2)N1CCN(S(=O)(=O)c2ccc(C(C)(C)C)cc2)CC1 (centres undefined),> 40 µM,–
0.65 µM,CC(C(=O)N1CCCCCC1)N1CCN(S(=O)(=O)c2ccc(C(C)(C)C)cc2)CC1 (centres undefined),> 40 µM,–
> 10 µM,CC(=O)c1ccc(S(=O)(=O)N2CCN(C(C)C(=O)N3CCCC3)CC2)cc1 (centres undefined),–,–
1.2 µM,CC(C(=O)N(C)Cc1ccccc1)N1CCN(S(=O)(=O)c2ccc(C(C)(C)C)cc2)CC1 (centres undefined),> 40 µM,–
> 10 µM,CC(C(=O)N1CCCC1)N1CCN(S(=O)(=O)c2ccc(C3CCCC3)cc2)CC1 (centres undefined),–,–
0.92 µM,CC(C(=O)N1C2CCCC1CC2)N1CCN(S(=O)(=O)c2ccc(C(C)(C)C)cc2)CC1 (centres undefined),> 40 µM,–
> 10 µM,CC(C(=O)N1CCCC1)N1CCN(S(=O)(=O)c2ccc(OC(F)(F)F)cc2)CC1 (centres undefined),–,–

Compound,EC50 (Plasmodium falciparum [1]),EC50 (HepG2),other results
C[C@H](C(=O)N1CCCCC1)N1CCN(S(=O)(=O)c2ccc(C(C)(C)C)cc2)CC1,6.9 µM,> 40 µM,–
CC(C(=O)N1CCCCC1)N1CCN(S(=O)(=O)c2ccc(C(C)(C)C)cc2)CC1 (centres undefined),0.5 µM,> 40 µM,–
CC(C(=O)N1CC2CC2C1)N1CCN(S(=O)(=O)c2ccc(C(C)(C)C)cc2)CC1 (centres undefined),0.33 µM,> 40 µM,–
CCN(CC)CCCC(C)Nc1ccnc2cc(Cl)ccc12 (centres undefined) [CHLOROQUINE],21 µM,–,EC50 (Plasmodium falciparum [3]): 0.097 µM; EC50 (Plasmodium falciparum [4]): > 10 µM; EC50 (Plasmodium falciparum [5]): 0.56 µM; EC50 (Plasmodium falciparum [6]): 0.58 µM; inhibition of growth at 20 µM (Plasmodium falciparum [7]): 99%; EC50 (Plasmodium falciparum [8]): 0.004 µM; EC50 (Plasmodium knowlesi): 0.01 µM; EC50 (Plasmodium falciparum [9]): 0.25 µM; EC50 (Plasmodium falciparum [10]): 0.32 µM
